Most compounds without a hit are left out; they make up all but 3.8% or so of the library.
KCNQ1 block: human KCNQ1 channel inhibition; P51787; CHO-K1 KCNQ1, FluxOR thallium flux fluorescence; hits give high values; B-score at 10 µM; 310,000 compounds, 1.3% hits; AID 2642;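 active = compounds whose thallium flux B-score, printed positive for inhibition, exceeds three library SD while starting fluorescence stays within three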;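 also: channel opened by potassium depolarization with thallium stimulus after 20 min compound exposure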
KCNK9 inh: blocks the human KCNK9 two-pore domain potassium channel; Q9NPC2; HEK293 KCNK9, FluxOR thallium flux fluorescence; hits give low values; B-score at 10 µM; 310,000 compounds, 1.2% hits;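 active = ratio B-score over 3 SD below the library mean, with starting fluorescence within 5 SD of its mean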;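 also: negative B-score means less thallium flux so channel inhibition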
Target sequence (Q9NPC2 whole entry, looked up, the tested form may be a part): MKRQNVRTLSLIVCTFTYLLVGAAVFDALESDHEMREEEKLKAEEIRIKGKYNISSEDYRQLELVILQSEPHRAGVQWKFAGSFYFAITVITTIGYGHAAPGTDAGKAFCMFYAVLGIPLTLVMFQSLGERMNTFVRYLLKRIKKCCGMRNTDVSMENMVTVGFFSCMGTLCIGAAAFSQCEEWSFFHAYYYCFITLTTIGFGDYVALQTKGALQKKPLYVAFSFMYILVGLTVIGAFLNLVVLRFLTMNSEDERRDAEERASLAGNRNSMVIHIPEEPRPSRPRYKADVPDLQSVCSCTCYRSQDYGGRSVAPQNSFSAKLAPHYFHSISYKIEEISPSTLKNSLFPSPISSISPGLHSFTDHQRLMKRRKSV
hERG rescue: shields human hERG channel from block by proarrhythmic agents; CHO-hERG, FluxOR thallium flux, dofetilide IC70 present; activation (rescue from dofetilide block), less the hit threshold, % at 10 µM; 310,000 compounds, 0.51% hits; AID 1511;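 active = activation above the mean of controls blocked by dofetilide plus 5 SD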;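 also: thallium influx through hERG after potassium depolarization seen as dye fluorescence rise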
KCNK3 block: human KCNK3 channel inhibition, primary screen; O14649; CHO-KCNK3 thallium flux, FluxOR fluorescence; hits give low values; B-score at 10 µM; 340,000 compounds, 0.84% hits; AID 602410;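 active = B-score under library mean minus 4 SD, starting fluorescence ratio at most library mean plus 5 SD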;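 also: more negative B-score means stronger inhibition of thallium flux through KCNK3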
Target sequence (O14649 whole entry, looked up): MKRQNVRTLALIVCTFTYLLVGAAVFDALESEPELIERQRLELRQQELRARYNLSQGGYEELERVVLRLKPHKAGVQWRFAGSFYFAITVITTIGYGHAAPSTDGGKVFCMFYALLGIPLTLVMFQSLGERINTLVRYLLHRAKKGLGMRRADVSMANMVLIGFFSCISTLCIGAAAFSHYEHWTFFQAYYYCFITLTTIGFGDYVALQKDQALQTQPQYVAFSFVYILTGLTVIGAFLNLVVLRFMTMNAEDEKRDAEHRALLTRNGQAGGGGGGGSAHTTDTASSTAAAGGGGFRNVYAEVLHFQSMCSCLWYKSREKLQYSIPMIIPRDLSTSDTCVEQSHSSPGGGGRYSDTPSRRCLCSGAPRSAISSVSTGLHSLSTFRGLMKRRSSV
Kir21 inh: inhibitors of mouse Kir2.1 inward-rectifier potassium channel; 310,000 compounds, 0.85% hits; HEK293-Kir2.1, FluxOR thallium flux fluorescence; hits give low values; AID 1672; B-score at 10 µM; P35561;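 active = fluorescence ratio B-score at or below minus 3 SD of library scores, with starting-brightness B-score within 2 SD, cut at about -4.2 in these data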;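 also: channel flux triggered by added potassium and thallium sulfate stimulus; B-score of peak minus minimum fluorescence over baseline after thallium stimulus; more negative B-score means stronger Kir2.1 block with less thallium influx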
KCNQ1 act: potentiates or activates the human KCNQ1 potassium channel; P51787; CHO-K1 KCNQ1, thallium flux FluxOR fluorescence; hits give high values; B-score at 10 µM; 310,000 compounds, 0.35% hits; AID 2648;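 active = fluorescence ratio B-score, a plate-corrected score, at least three library SD, with initial intensity B-score within 5 SD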
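Doses: Single concentration per compound, DMSO matched to controls | Test system: KCNQ1-transfected CHO-K1 cells | Timing: 90 min dye loading and 20 min compound exposure, both at room temperature | Measured by: Kinetic FluxOR thallium fluorescence, 10-s 1-Hz baseline, 110-s post-stimulus read | Medium: Assay buffer with matched DMSO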
KCNK9 inh conf: confirmation of human KCNK9 potassium channel inhibitors | HEK293 KCNK9 cells, FluxOR thallium flux fluorescence | inhibition, % at 10 µM | 4,900 compounds, 43% hits | shares compounds with KCNK9 inh;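 active = thallium signal inhibited by more than 5 SD of the compound-free buffer control wells, on both duplicate plates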;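 also: 0% = assay buffer control wells without compound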
Kir21 sel: selectivity of KCNK9 modulators against mouse Kir2.1 | Kir2.1 cells, FluxOR thallium flux fluorescence | AID 492993 | shares compounds with KCNK9 inh | inhibition, % at 10 µM | 4,900 compounds, 4% hits;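 active = thallium signal drop more than 5 SD beyond the mean of the no-compound control wells, seen in both duplicate plates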;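 also: signal is fluorescence rise after thallium addition divided by baseline fluorescence; plate controls were assay buffer only for no effect and full block by chlorpromazine control for full effect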
KCNK9 uninduced: second counter-screen for KCNK9 modulators: effect in non-induced cells; shares compounds with KCNK9 inh; non-induced KCNK9-HEK293, FluxOR thallium flux; inhibition, % at 10 µM; 4,900 compounds, 40% hits; AID 492997;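 active = thallium signal drop beyond 5 SD of the untreated control mean, on both duplicate plates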;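 also: plate controls were buffer only IC0 wells for no effect and SID17386958 at its maximal inhibitory level for full effect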
* marks the source's active call; other numbers are inactive results; i = inactive; · = no result shown; ! = a repeat was not active.

SMILES | KCNQ1 block | KCNK9 inh | hERG rescue | KCNK3 block | Kir21 inh | KCNQ1 act | KCNK9 inh conf | Kir21 sel | KCNK9 uninduced
Cc1cc(S(=O)(=O)N2CCN(c3ccccc3F)CC2)ccc1-n1cnnn1 | i | i | -6.3 | i | -1.51 | i | · | · | ·
Cn1c(=O)[nH]c(=O)c2c1[nH]c(=S)n2CCCc1ccccc1 | i | i | -1.6 | i | -0.07 | i | i | i | 28.5%*
COc1ccc(OCCSc2ncccn2)cc1 | i | i | -7.5 | i | -0.8 | i | · | · | ·
CC1(C)NC(=O)N(CC(O)COc2ccccc2C(=O)Nc2ccccc2)C1=O (centres undefined) | i | -14.7* | -6.0 | i | -0.45 | i | 58.0%* | i | i
COc1ccc(-c2cc(C(=O)N3CCN(C(c4ccccc4)c4ccccc4)CC3)no2)cc1 | i | i | -13.6 | i | 0.71 | i | · | · | ·
Cc1sc2nc(CN3CCOCC3)nc(N3CCN(S(=O)(=O)c4ccccc4)CC3)c2c1C | · | · | · | i | · | · | · | · | ·
O=C(CSc1ncc(C(F)(F)F)cc1Cl)N1CCN(S(=O)(=O)c2ccc(Cl)cc2)CC1 | i | i | 3.0 | i | 1.68 | i | i | i | i
CCN(CC)CCNC(=S)Nc1ccc2nc(N3CCCC3)cc(C)c2c1 | i | -9.4* | -5.6 | i | 0.24 | i | i | i | i
CC(C(=O)NC1CCCC1)N(C(=O)c1ccc(-c2ccccc2)[nH]1)c1ccccc1F (centres undefined) | 6* | i | -18.6 | i | -1.21 | i | i | i | i
CCOc1ccc(C(=O)N2CCc3cc(OC)c(OC)cc3C2)cc1OCC | i | i | -16.2 | i | -0.01 | i | · | · | ·
CCOP(=O)(OCC)c1nc(-c2cccc3ccccc23)oc1NCCc1ccc(OC)cc1 | i | i | -12.4 | i | -0.26 | i | i | i | 28.5%*
Cc1ccc(C2CC2C(=O)NNC(=S)Nc2cccc(Cl)c2)cc1 (centres undefined) | 6* | i | -22.4 | i | -2.08 | i | i | i | i
CCOC(=O)[C@@H]1[C@H]2COc3ccccc3[C@H]2N2C(=O)N(c3ccc(C(F)(F)F)cc3)C(=O)[C@]12C | i | -8.64* | -11.7 | i | -0.6 | i | 52.5%* | i | 34.0%*
Cn1nccc1C(=O)Oc1ccc(/C=N/NC(=O)c2ccccc2O)cc1 | i | i | -5.3 | i | 2.35 | i | · | · | ·
N#CC(C#N)=C1C=CC=CN1/C(=C\c1ccco1)C(=O)c1ccccc1 | · | · | · | i | · | · | · | · | ·
O=C(CC1C=Cc2ccccc2N1C(=O)c1ccccc1)c1ccccc1 (centres undefined) | i | -13.4* | -7.5 | i | 0.51 | i | 29.5%* | i | i
Cc1cccc2nc(CSCc3ccco3)cn12 | i | i | -7.0 | i | 0.13 | i | · | · | ·
COc1cccc(Cn2cnc3c(NS(=O)(=O)c4cccc(Cl)c4Cl)c(C)c(C)cc32)c1 | i | -12.6* | -13.8 | i | 1.17 | i | 72.0%* | i | i
CCOC(=O)[C@@H]1[C@H]2COc3ccccc3[C@@H]2N2C(=O)N(c3ccc(C(F)(F)F)cc3)C(=O)[C@@]12C | · | · | · | i | · | · | · | · | ·
COc1ccc(OC)c(C2SCCN2S(=O)(=O)c2cccc(C(F)(F)F)c2)c1 (centres undefined) | i | -15.2* | -6.9 | i | -0.25 | i | i | i | 59.5%*
Cc1c(C(=O)N2CCOCC2)oc2ccc(S(=O)(=O)N3CCCC3)cc12 | i | i | 2.8 | i | -1.88 | i | · | · | ·
CCCC1(CCC)NC(=O)N(CC(=O)Nc2ccc3c(c2)OCCO3)C1=O | · | · | · | i | · | · | · | · | ·
CN1CCN(c2nc3ccccn3c(=O)c2C=C(C#N)C#N)CC1 | i | i | -2.5 | i | 0.01 | i | · | · | ·
COc1ccc(NC(=O)c2cccc(S(=O)(=O)NCc3ccccc3)c2)cc1S(N)(=O)=O | · | · | · | i | · | · | · | · | ·
COCC1CCN(C(=O)C2CCC(=O)N(C3CCCCCC3)C2)CC1 (centres undefined) | i | i | -1.0 | i | -0.05 | i | · | · | ·
SMILES | KCNQ1 block | KCNK9 inh | hERG rescue | KCNK3 block | Kir21 inh | KCNQ1 act | KCNK9 inh conf | Kir21 sel | KCNK9 uninduced
CCOC(=O)Cn1c(=O)cc(C)c2cccc(C)c21 | i | i | -14.9 | i | -1.29 | i | i | i | i
Cc1ccc(Cn2c(C3CCCN3c3nc(C)cs3)nc3cc(C(F)(F)F)ccc32)cc1 (centres undefined) | i | -14.9* | -15.4 | i | 1.05 | i | 74.0%* | i | 56.0%*
Cc1ccc(S(=O)(=O)N2CCCC2CNC(=O)C(=O)NCCN2CCOCC2)cc1 (centres undefined) | i | i | -14.7 | i | 0.02 | i | · | · | ·
O=C(NCCCN1CCCC1=O)C1CCN(S(=O)(=O)c2ccccc2)CC1 | · | · | · | i | · | · | · | · | ·
Brc1cc2c(cc1C1Nc3ccccc3C3C=CCC31)OCO2 (centres undefined) | i | -8.29* | -11.8 | i | 2.16 | i | 56.5%* | i | 41.5%*
O=C(NCCC(=O)N1CCN(C(=O)c2ccco2)CC1)c1ccc(Br)cc1 | i | i | -15.8 | i | 0.09 | i | · | · | ·
COC(=O)C(C)N(C(=O)c1cccc2ccccc12)c1c(C)cccc1C (centres undefined) | i | -12.1* | -8.5 | i | -1.9 | i | 52.0%* | i | 32.5%*
Cc1cccc(OCc2nc(-c3ccc(Br)o3)no2)c1 | i | i | -7.1 | i | 0.42 | i | i | i | 23.5%*
CCc1ccc(N=C2NC(=O)/C(=C/c3cc(OC)c(O)c(OC)c3)S2)cc1 | i | -8.78* | -11.2 | i | -0.11 | i | i | i | 33.5%*
COc1ccc(NS(=O)(=O)N2CCOCC2)cc1 | i | i | -2.7 | i | 0 | i | · | · | ·
CC(/C=C1\SC(=S)N(NS(=O)(=O)c2ccccc2)C1=O)=C\c1ccccc1 | i | i | 10.3* | i | 0.06 | 14* | i | i | i
COc1ccc(NC(=O)CN(C)C(=O)Cn2cnc3c2c(=O)n(C)c(=O)n3C)cc1 | i | i | -7.8 | i | 0.92 | i | · | · | ·
O=C(NNc1ccccc1C(F)(F)F)c1sccc1Br | i | -8.68* | -6.8 | i | -0.96 | i | 44.0%* | i | i
CN(C(=O)COC(=O)c1ccc(S(=O)(=O)N2CCOCC2)cc1)c1ccccc1 | · | · | · | i | · | · | · | · | ·
CCc1ccc(NC(=O)C(=O)NCC2CCCN2S(=O)(=O)c2cccs2)cc1 (centres undefined) | i | i | -19.2 | i | -0.64 | i | · | · | ·
COc1ccc(OCc2cc(C(=O)O)c(C)o2)cc1 | i | i | -6.2 | · | 2.34 | i | · | · | ·
O=C(N/C(=C\c1ccc(Br)cc1)C(=O)N1CCOCC1)c1ccc([N+](=O)[O-])cc1 | i | i | -13.3 | i | -2.15 | i | · | · | ·
COC(=O)c1ccsc1NC(=O)CN1CCN(c2ncccn2)CC1 | i | i | -5.7 | i | 1.74 | i | · | · | ·
